Rows were chosen to be rich in hits. Some 6.4% of all compounds tested hit in one or more screens of this group.
PostGolgi ctrl: inhibits growth of the yeast control strain | AID 738 | 98,000 tested, 5% active | efflux-deficient yeast background strain, growth absorbance A615, 16 h | inhibition, % at 10 µM
PLK1 PBD inh: Plk1 (human) PBD binding inhibition; Plk1 PBD phosphopeptide binding, fluorescence polarization; inhibition, %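 (tested at about 20 µM)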; 97,000 tested, 0.13% active; AID 693; in the data active = inhibition above about 34%, passing the limit was not always enough
Rev-RRE block: HIV Rev-RRE protein-RNA interaction inhibition; P05866; Rev peptide-RRE RNA binding, FRET; inhibition, % at 8 µM; 97,000 tested, 0.79% active; AID 704;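 active = inhibition above the screen-wide mean plus 3 SD, cut at about 35% in these data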;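 note: 0% = median DMSO wells and 100% = median Neomycin B control wells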
Target sequence (P05866 whole entry, looked up): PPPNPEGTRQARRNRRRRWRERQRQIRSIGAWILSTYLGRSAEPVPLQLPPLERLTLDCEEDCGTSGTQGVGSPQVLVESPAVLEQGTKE
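Test system: Cy5-tagged RRE RNA duplex with fluorescein-tagged Rev peptide | Read-out: % inhibition of FRET ratio versus controls | Probe or stimulus: Labelled Rev peptide | Incubation: 5 min RNA-compound premix plus 15 min binding step, 25 °C | Technique: FRET fluorescence readout | Benchmarks: DMSO low control, neomycin B high control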
PLK1 inh: PLK1 (human) kinase inhibition. P53350. recombinant PLK1 kinase, TR-FRET peptide phosphorylation. inhibition, % at 10 µM. 97,000 tested, 0.53% active;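 active = inhibition of 50% or more in the single-concentration screen; inactive = inhibition below 50%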;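 note: 0% = DMSO max control and 100% = H-89 dihydrochloride min control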
EphB4 antag: antagonists of human EphB4-ephrin-B2 interaction. 97,000 tested, 0.15% active. inhibition, % at 7 µM. EphB4 LBD / TNYL-RAW-Alexa532 peptide, fluorescence polarization. P54760. AID 720;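 active = inhibition above the screen-wide mean inhibition plus 3 SD, cut at about 15% in these data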;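 note: 0% = DMSO wells and 100% = excess unlabeled TNYL-RAW peptide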
PostGolgi yeast: growth inhibition of a yeast mutant, post-Golgi transport screen; AID 739; 98,000 tested, 0.9% active; post-Golgi transport phenotypic cell assay; inhibition, % at 10 µM;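 note: yeast cells grown in 1536-well plates; yeast grown about 18 h at 30C before absorbance read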
PLK1 confirm: confirmation of human PLK1 kinase inhibitors. inhibition, % at 10 µM. AID 744. shares compounds with PLK1 inh. 210 tested, 20% active. recombinant PLK1 kinase, TR-FRET peptide phosphorylation;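 active = inhibition at or above 50% in each of two repeat confirmation tests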;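 note: 0% = DMSO max control and 100% = H-89 kinase-blocked min control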
TR-FRET interf: interferes with the Plk1 assay readout, not true inhibition | shares compounds with PLK1 inh | Plk1 TR-FRET assay interference, compound added post-reaction | inhibition (interference), % at 10 µM | 210 tested, under 10 active;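 active = both duplicate runs show 50% or greater inhibition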;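 note: 0% = DMSO max control and 100% = H-89 min control inhibited reaction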
Redox H2O2 DR: redox cycling H2O2 generation counter-screen for Plk1 PBD; EC50, µM; AID 876; DTT; shares compounds with PLK1 PBD inh; 120 tested, under 10 active; call rule not given here
* hit, by the source's call; . = no result given; [ ] = another dose, or the depositor's remark. Cut-off read from the data, not from the text of the source, unless noted: active = inhibition above about 30%; inactive = the rest.

SMILES	PostGolgi ctrl	PLK1 PBD inh	Rev-RRE block	PLK1 inh	EphB4 antag	PostGolgi yeast	PLK1 confirm	TR-FRET interf	others
CCOC(=O)CSc1nc2ccccc2c(=O)[nH]1	2	2	7	72*	-4	1	-9	-49
O=C(c1ccco1)N1CCN(c2ncccn2)CC1	-1	-9	8	76*	-1	-1	-15	-49
O=S(=O)(Cc1ccccc1)N1CCN(C/C=C/c2ccccc2)CC1	12	3	2	-14	-2	3	.	.
Cc1ccc(CSCC(=O)N2CCN(c3ccc(F)cc3)CC2)cc1	22	2	8	109*	3	-9	-8	-57
Cc1cccc(Oc2nc(-c3ccccc3)cc(C)c2S(C)(=O)=O)c1C	24	5	5	-5	-2	-5	.	.
CCC1CCc2c(sc(NC(=O)CSc3nc(-c4ccco4)cc(C(F)(F)F)n3)c2C#N)C1 (centres undefined)	2	-23	20	-11	4	-5	.	.
CC(C)CSc1nc2c(=O)[nH][nH]c(=O)c2n1Cc1ccccc1	.	-18	5	-7	0	.	.	.
CCC(C)c1ccc(NC(=O)C2CC2)cc1 (centres undefined)	13	63*	-1	-12	-8	-15	.	.	Redox H2O2 DR=>50
CC(=O)Nc1ccc(C(=O)CSc2ncn(-c3ccccc3)n2)cc1	35*	-18	0	84*	-14	2	-13	-51
COC(=O)c1[nH]c2ccc(Cl)cc2c1NC(=O)CN1CCC(C(N)=O)CC1	5	2	6	72*	4	4	-10	-48
CCOc1ccc(C2c3c(oc4ccccc4c3=O)C(=O)N2CCCN2CCOCC2)cc1OCC (centres undefined)	12	5	8	74*	0	9	-3	-54
CCOC(=O)CNC(c1ccccc1)c1cc(Br)ccc1NC(=O)OCC (centres undefined)	14	9	16	93*	-2	3	-1	-54
Cc1cccc(Nc2ncnc3nc[nH]c23)c1	-3	9	9	76*	7	3	81*	-48
C=CCSc1nc(-c2ccccc2)c2cc(Cl)ccc2n1	10	13	23	78*	-1	-14	-9	-51
Cn1c(=O)c2c(SCc3cccnc3)nc(CC(C)(C)C)nc2n(C)c1=O	54*	-8	3	73*	-2	6	0	-53
O=c1[nH]cnc2cc(-c3ccccc3)sc12	-4	5	0	80*	-3	7	73*	-54
O=[N+]([O-])c1ccccc1N/N=C/c1c[nH]c2ccccc12	3	-7	3	-11	-1	-1	.	.
Cc1ccc(N=Nc2c(N)[nH]n3c(=O)cc(-c4ccccc4)nc23)cc1	10	-28	1	-13	3	20	.	.
Cc1cc2ccccc2n2c(SCC(=O)N3CCc4ccccc4C3)nnc12	.	-14	10	-15	1	.	.	.
S=C(NN=C(C1CC1)C1CC1)Nc1ccccc1	.	-9	2	-8	4	.	.	.
N#CC(c1ccc(O)cc1)N1CCOCC1 (centres undefined)	.	2	6	-14	-8	.	.	.
CC1CCN(c2ncnc3nc[nH]c23)CC1	13	12	3	81*	-7	-15	74*	-47
CC1(C)CC(=O)C2=C(C1)OC(N)=C(C#N)C21CCN(Cc2ccccc2)CC1	11	.	.	.	.	0	.	.
Cc1c(NC(=O)c2cc3nc(-c4ccc(Cl)cc4)cc(C(F)(F)F)n3n2)c(=O)n(-c2ccccc2)n1C	.	-25	3	0	4	.	.	.
CCc1nc2n[nH]c(N)c2c2c1CSC(C)(C)C2	-1	16	5	77*	2	3	72*	-53
SMILES	PostGolgi ctrl	PLK1 PBD inh	Rev-RRE block	PLK1 inh	EphB4 antag	PostGolgi yeast	PLK1 confirm	TR-FRET interf	others
O=C(Nc1cccc2c1[nH]c1ccccc12)C(F)(F)F	.	-16	3	-7	-4	.	.	.
COc1cccc(-n2c(C)c(C(C)=O)c(C(C)=O)c2C)c1	1	-19	2	-11	4	1	.	.
CCc1nc2cc(Cl)c(Cl)cc2[nH]1	16	50*	3	2	10	30	.	.	Redox H2O2 DR=>50
COc1ccccc1C1SCCN1S(=O)(=O)c1cccc(C(F)(F)F)c1 (centres undefined)	-3	51*	8	-6	-12	-3	.	.	Redox H2O2 DR=>50
CCc1cc(=O)oc2cc(OCC(=O)N(CC)CC)c(Cl)cc12	7	-5	3	72*	1	-11	-1	-57
CC(C)NC(=O)c1noc2cc([N+](=O)[O-])ccc12	-13	11	4	-11	0	-3	.	.
Clc1cccc(-c2cc3nc4c(c(N5CCN(c6cnccn6)CC5)n3n2)CCCC4)c1	.	4	6	-8	-3	.	.	.
CC1CCN(CC(O)COc2ccc(F)cc2)CC1 (centres undefined)	2	0	4	75*	6	-2	-8	-58
COc1ccccc1N1C(N)=NC(N)=NC1(C)C	-4	10	10	79*	8	0	4	-55
O=C(CCc1ccccc1)N1CCN(CCO)CC1	1	21	4	74*	-2	-3	-10	-48
O=C(CC1Sc2ncnn2C1=O)Nc1ccccc1 (centres undefined)	-11	12	17	-1	2	-3	.	.
CCOc1cccc(C2c3c(oc4cc(C)c(C)cc4c3=O)C(=O)N2CCCN(C)C)c1 (centres undefined)	-8	-2	16	-16	6	5	.	.
O=C(COc1ccccc1C(=O)N/N=C\c1ccc(O)c(O)c1)N/N=C/c1ccc(O)c(O)c1	4	5	1	86*	-1	-3	72*	69*
CCc1ccc(N(C(=O)c2ccco2)C(C(=O)NC2CCCC2)c2ccco2)cc1 (centres undefined)	.	-8	-1	-8	2	.	.	.
CCOc1ccccc1N1CCN(C(=O)c2cc(C)oc2C)CC1	2	.	.	.	.	5	.	.
CCCCC(CC)CNC(=O)c1ccc2c(c1)OCO2 (centres undefined)	22	-23	4	3	1	15	.	.
Nc1nc(SCC(=O)NCCC(c2ccccc2)c2ccccc2)n[nH]1	4	6	7	-3	8	2	.	.
CC1CCN(CC(O)COc2cccc(F)c2)CC1 (centres undefined)	14	7	7	74*	-5	1	-2	-55
CCCc1[nH]nc2c1C(c1ccc(O)c(OC)c1)C(C#N)=C(N)O2 (centres undefined)	5	0	9	109*	1	1	-3	-46
